# Compound activity as filed in PubChem BioAssay.
# D1 mod – D1 CRE-luciferase signal change, two-sided – cell-based, HEK293 D1, dopamine EC30, D1 allosteric modulator project, primary screen; B-score at 10 µM; actives 5.9% (n = 58,000); dopamine EC30 potentiation; actives deviate in either direction;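 active = luminescence count or its row- and column-corrected plate score outside the 99.7% band of the plate's sample wells, on either side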
# M1 ag – M1 muscarinic receptor agonists, primary screen, CHO-M1 cells, Fluo-4 calcium, agonist mode | Muscarinic acetylcholine receptor M1 | Fluo-4 calcium fluorescence; hits give high values | actives 3% (n = 64,000) | B-score at 10 µM;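 active = fluorescence rise, raw or as B-score row- and column-corrected plate score, outside the 99.7% band of its plate's samples, either direction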
# M1 antag – antagonists of rat M1 muscarinic receptor. Muscarinic acetylcholine receptor M1 (Rattus norvegicus), P08482. CHO-M1 cells, Fluo-4 calcium, ACh EC80 antagonist mode; hits give low values. B-score at 10 µM. actives 3.4% (n = 64,000);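 active = calcium fluorescence response, raw or row-and-column corrected B-score, differing from the plate sample mean either way at a set confidence level, mostly lower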
# Target sequence (P08482 whole entry, looked up): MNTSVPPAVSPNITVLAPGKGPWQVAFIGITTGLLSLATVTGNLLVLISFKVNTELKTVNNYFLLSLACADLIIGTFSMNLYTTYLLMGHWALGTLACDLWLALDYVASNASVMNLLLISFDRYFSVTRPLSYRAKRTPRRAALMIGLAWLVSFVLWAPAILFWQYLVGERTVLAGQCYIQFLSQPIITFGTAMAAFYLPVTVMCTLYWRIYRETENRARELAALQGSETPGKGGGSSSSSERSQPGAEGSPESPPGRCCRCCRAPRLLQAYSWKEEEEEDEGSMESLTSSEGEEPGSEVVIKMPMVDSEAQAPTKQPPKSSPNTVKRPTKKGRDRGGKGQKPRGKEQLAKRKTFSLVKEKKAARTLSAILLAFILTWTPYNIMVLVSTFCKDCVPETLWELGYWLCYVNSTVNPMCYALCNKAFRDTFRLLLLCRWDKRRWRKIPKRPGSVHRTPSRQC
# HEK293 NFkB inh – inhibitors of PMA/ionomycin-induced NF-kB reporter, primary screen, antigen receptor NF-kB inhibitor project, cell-based, HEK-293 luciferase reporter, luminescence; HEK-293 NF-kB luciferase reporter; inhibition, % at 3 µM; actives 0.21% (n = 62,000);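 active = inhibition above the mean of all tested compounds plus 3 SD, cut at about 40% in these data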;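 also: 0% = stimulated DMSO wells and 100% = 10 µM reference inhibitor 5653914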
#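 Reagent: PMA plus ionomycin mix as NF-kB-activating stimulus. Assay system: NF-kB luciferase reporter HEK-293 cells. Technique: luminescence from luciferase substrate reagent. Incubation: 1 h compound pre-incubation, 16 h PMA/ionomycin at 37 °C. Benchmarks: DMSO only as uninhibited control, 10 µM reference inhibitor as full inhibition. Repeats: tested once.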
# DAT uptake mod – changed hDAT dopamine uptake under cocaine IC80, either direction, primary screen, cocaine antagonist project, cell-based, LLC-PK1 hDAT, [14C]-dopamine uptake, MLSMR. Sodium-dependent dopamine transporter (Homo sapiens), Q01959. LLC-PK1 hDAT cells, [14C]-dopamine uptake with cocaine IC80; actives deviate in either direction. actives 1.3% (n = 110,000). B-score at 10 µM. AID 449768, 2010;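 active = Z score or B-score, a plate-position-corrected score, falls beyond the plate's 99.7% confidence bounds, in either direction; inactive = both scores lie inside the 99.7% bounds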;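 also: scored against the spread of the other compound wells on the same plate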
# Jurkat viability – cytotoxicity toward Jurkat T cells, primary screen, cytotoxicity control, cell-based, Jurkat E6.1, 60K MLSMR library | inhibition, % at 4 µM | Jurkat E6.1 viability, ATP luminescence, 48 h | actives 1.2% (n = 56,000);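 active = inhibition above the mean inhibition of all tested compounds plus 3 SD, cut at about 28% in these data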
# Numbers without * were called inactive; nt = not tested or not shown; ! = not active in a repeat. Only some compounds are listed: those with a hit (about 7.6% of all), similar ones and a draw of the others.
SMILES,D1 mod,M1 ag,M1 antag,HEK293 NFkB inh,DAT uptake mod,Jurkat viability
CCN(c1ccc(NC(=O)COC(=O)c2ccc3ccccc3n2)cc1)C(C)C,nt,nt,nt,nt,-2.8*,nt
COc1ccc2c(Cl)c(C(=O)NCCCn3ccnc3)sc2c1,-0.32,0.096,-0.24,0,1.2,12
CCN1CCCC1CNC(=O)C1CCCN(S(=O)(=O)c2cccc3nsnc23)C1 (stereo not drawn),-0.61,-0.32,-0.47,10,-0.12,-7
CCSc1ccccc1C(=O)NCc1ccc(S(N)(=O)=O)cc1,-3*,0.14,-0.16,18,-0.19,5
CCOC(=O)CCc1c(C)c2ccc(OCc3nn[nH]n3)cc2oc1=O,-0.49,nt,nt,12,-1.2,8
CCOC(=O)CNc1c(-c2ccc(O)cc2)nc2ccc(Cl)cn12,-4.4*,7.8*,-1.4,25,0.54,-7
Cc1cc(C(=O)NCCN2CCN(c3cccc(Cl)c3)CC2)n(-c2ccccc2)n1,-3.2*,0.099,0.45,6,-0.19,32
C=CCn1c(CCCNC(=O)C(C)(C)C)nc2ccccc21,-0.051,0.088,0.22,6,0.21,-3
Cc1ccc2oc(-c3cccc(NC(=O)Cc4cccs4)c3)nc2c1,nt,nt,nt,nt,-0.053,nt
O=C(c1ccc(Cl)cc1)C1C2C(=O)N(c3ccccc3)C(=O)C2C2CCCN21 (stereo not drawn),0.26,15*,0.86,5,-2.2,-2
CCc1c(C)c(C#N)c2nc3ccccc3n2c1NCCN(C)C,0.84,0.2,-0.85,16,0.66,2
COc1ccccc1-c1cc(C(=O)Nc2cc(C)nn2-c2ccccc2)no1,nt,-0.07,0.46,28,-0.64,89*
CN(C)c1ccc(C=Nc2ccc(N(C)C)cc2)cc1,-0.59,-0.18,-0.068,nt,0.12,nt
CSc1nnc2c(n1)OC(c1ccc(C(=O)O)cc1)N(C(C)=O)c1ccccc1-2 (stereo not drawn),0.11,0.36,0.16,5,0.74,-10
COCCNC(=O)C1CCC(Cn2c(=S)[nH]c3ccccc3c2=O)CC1 (stereo not drawn),1.1,0.085,1.3,6,-7.6*,3
O=C(O)CSc1nc2ccccc2o1,0.89,1.2,-0.21,0,-8.6*,-1
CCOC(CNC(=O)c1ccc2c(c1)nc(C)n2-c1cccc(F)c1)OCC,nt,nt,nt,nt,0.34,nt
COc1ccc(C2NC(=O)NC3=C2CCc2ccccc23)cc1 (stereo not drawn),0.5,6.9,0.16,0,0.29,72*
CCOC(=O)CNC(=O)CSc1nnc(-c2ccccc2)n1Cc1ccco1,-1.3,0.35,0.82,16,2.6,-5
Cn1c(N2CCOCC2)nc2c1c(=O)n(Cc1ccc(Cl)cc1)c(=O)n2C,4.4*,-1.2,0.3,nt,0.77,nt
[O-]/C(=C(\C(=S)NCc1ccco1)[n+]1ccccc1)c1ccccc1Br,nt,nt,nt,nt,-0.66,nt
O=C(CN1CCOCC1)N1CCN(S(=O)(=O)c2ccccc2)C1c1ccccc1 (stereo not drawn),nt,0.41,0.39,9,0.22,-5
CCCCCNC(=O)c1ccc2c(=O)n(CC3CCCO3)c(=O)[nH]c2c1 (stereo not drawn),-1.5,0.39,0.42,16,-0.44,6
COc1cccc(OC)c1OCC(O)CN1CCN(c2ccccc2)CC1 (stereo not drawn),-2.9,-0.0034,0.41,-1,-0.61,-3
COC(=O)c1[nH]c2c(c1C)C(=O)CC(c1cc(OC)ccc1OC)C2 (stereo not drawn),-0.21,-0.14,-0.13,11,-0.19,82*
SMILES,D1 mod,M1 ag,M1 antag,HEK293 NFkB inh,DAT uptake mod,Jurkat viability
COC(=O)c1ccc(NC2=CC(=O)CC(C)(C)C2)cc1,-0.65,-0.035,0.004,9,-0.074,0
S=c1[nH]nc(-c2ccco2)n1-c1cccc2ccccc12,-0.058,0.44,0.016,8,1.8,-7
CC(NC(=O)Cn1cnnn1)C12CC3CC(CC(C3)C1)C2 (stereo not drawn),-0.88,-0.12,0.79,19,-3.3*,9
CC(=O)Nc1ccc(S(=O)(=O)N2CCc3ccccc3C2)cc1,nt,nt,nt,nt,-8.8*,nt
Cc1csc(NC(C)c2nc3cc(C(F)(F)F)ccc3n2CCCO)n1 (stereo not drawn),nt,nt,nt,nt,-2.7*,nt
Cc1ccc(S(=O)(=O)Nc2ccnc3ccccc23)cc1,nt,nt,nt,nt,-8*,nt
CCN1CCN(c2ccc(NC(=O)c3cccc(OCc4ccccc4)c3)cc2)CC1,nt,nt,nt,nt,0.00049,nt
CC(=O)Nc1nc(CC(C)C)cc2c1c(=O)oc1ccccc12,3.1,0.9,-1.6,12,0.057,-6
Nc1nonc1-c1nc2ccccc2n1Cc1ccccc1,1.6,0.1,0.78,13,-0.73,89*
CCC(=O)c1ccc(N2CCCCCC2)c(F)c1,0.16,0.79,-0.0016,-2,-0.17,-2
Nc1cc(C(=O)c2ccccc2)ccc1N1CCOCC1,nt,nt,nt,nt,0.46,nt
N#C/C(=N\O)c1nc(-c2ccccc2)cs1,nt,-0.87,0.85,nt,-5.2*!,nt
Cc1ccnc(N2CCC(C(=O)NNC(=O)c3ccccc3C)CC2)n1,nt,nt,nt,nt,-0.064,nt
COc1cccc(-c2cc(C(=O)Nc3cnn(Cc4ccc(F)cc4)c3)no2)c1,-3*,0.75,0.86,-1,-1.7,4
O=C(Cc1cccs1)N1CCN(c2ccccn2)CC1,-4.5*,-0.17,0.22,1,0.32,-5
COc1cccc(N2CCN(CC(=O)C34CC5CC(CC(C5)C3)C4)CC2)c1,nt,nt,nt,nt,0.79,nt
CCCCC(=O)Nc1nc(C)c(-c2csc(Nc3ccccc3OC)n2)s1,nt,nt,nt,nt,2.8*,nt
CC(CNCc1ccc2c(c1)OCO2)NCc1ccc2c(c1)OCO2 (stereo not drawn),-0.02,-0.87,-1.8,0,0.97,2
CCO[C@@H]1OC(C(=O)N2CCN(Cc3ccc4c(c3)OCO4)CC2)=C[C@H](c2cn(C(C)=O)c3ccccc23)[C@H]1CCCO,nt,nt,nt,nt,2.1*,nt
CC1CN(S(=O)(=O)c2cccc(-c3csc(-c4ccccc4)n3)c2)CC(C)O1 (stereo not drawn),nt,nt,nt,nt,2.4*,nt
CCOC(=O)c1ccc2c(c1)nc(COc1ccc3ccccc3c1)n2CC,nt,nt,nt,nt,2.3,nt
C=CCOC(=O)C1=C(C)NC(=O)NC1c1ccc(OC(=O)c2ccco2)c(OC)c1 (stereo not drawn),-5.4*,0.48,-0.29,2,1.3,-2
CSc1nc(C)cc(-n2ccc(=O)[nH]c2=O)n1,0.35,-0.24,1*,24,-0.49,1
COc1ccc(OCc2nnc(SC3CCOC3=O)n2-c2ccccc2)cc1 (stereo not drawn),0.15,-0.8,-0.053,8,0.78,-1
